Results taken from article PMC9989852 (Food and chemical toxicology : an international journal …, 2022).
Like-named read-outs stand apart in the source and are kept apart here.

How the values were obtained:
[1] = PFAS concentration in serum; format: in vivo, B6C3F1 mice; conditions: 0.5%, dermal, 28 days
How it was run: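 Serum came by cardiac puncture about 24 h after the final daily ear dose (25 μl/ear, acetone vehicle; female B6C3F1 mice). Samples underwent solid-phase extraction and LC/MS/MS. Short-chain analytes were quantified as linear isomer only; the legacy comparator was quantified as linear plus branched. Data are mean ± SE of 4–5 mice, one-way ANOVA with Dunnett's vs vehicle.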

ear pinna [2] = experiment: Skin; format: in vivo, B6C3F1 mice; conditions: 0.5%, dermal, 28 days
How it was run: (§1)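 Female B6C3F1 mice (5/group) received 25 μl/ear daily to the dorsal ears in acetone. About 24 h after the last dose, tissues went into RPMI: both auricular dLNs, half spleen and one ear pinna. Single-cell suspensions were acquired on an LSR II, with populations gated per supplemental strategy and FMO gating controls. Results are mean ± SE, n=5, by one-way ANOVA.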

[3] = ref ATSDR, 2021; cited from earlier work
[4] = PFAS concentration in pooled urine; format: in vivo, B6C3F1 mice; conditions: B6C3F1, mouse, urine, topical, 0.5 % w/v
How it was run: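 Urine was caught in a weigh boat as it was excreted during CO2 euthanasia, about 24 h after the final daily ear dose (25 μl/ear, acetone vehicle; female B6C3F1 mice). The 5 mice per group were pooled, with variable volume. Samples underwent solid-phase extraction and LC/MS/MS, as linear isomer for short-chain analytes and linear plus branched for the comparator. Each group gave a single value without statistics.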

skin [5] = experiment: Irritation at the site of dermal application; format: in vivo, B6C3F1 mice; conditions: 0.5%, 28 days
liver = experiment: Liver histopathology after 28-day dermal exposure; format: in vivo, B6C3F1 mice; conditions: 0.5%, 28 days
How it was run: (§2)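 Female B6C3F1 mice (5/group) received 25 μl/ear on the dorsal ear surfaces daily, with acetone as vehicle. Tissues were formalin-fixed about 24 h after the last dose: liver remainder, half spleen, right kidney and half ear pinna. Sections were paraffin-embedded, cut at 5 μm and stained with H&E. A veterinary pathologist read them per STP guideline and graded 1 (minimal) to 5 (severe) by extent.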

liver (caudate) = experiment: Liver gene expression; format: in vivo, B6C3F1 mice; conditions: 0.5%, dermal, 28 days
How it was run: (§3)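 Dosing was daily topical to both dorsal ears (25 μl/ear, acetone vehicle) in female B6C3F1 mice. Liver caudate lobe or half ear pinna was stored in RNAlater and homogenized in RLT buffer. RNA was isolated on RNeasy columns with DNase, and 1–2 μg was reverse-transcribed. TaqMan real-time PCR was read as 2−ΔΔCT vs vehicle, normalized to β-actin. Statistics: ANOVA/Dunnett's, or Kruskal-Wallis/Dunn's for unequal variance.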

B6C3F1 mice [6] = experiment: Serum chemistries after 28-day dermal exposure; format: in vivo; conditions: 28 days
How it was run: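 Female B6C3F1 mice received daily dorsal ear application (25 μl/ear, acetone vehicle). About 24 h after the last dose, blood was taken by cardiac puncture. Serum was separated by centrifugation and stored at −20 °C. ALKP, BUN, glucose and cholesterol were read on a Catalyst DX analyzer. Data are mean ± SE of 4–5 mice, ANOVA with Dunnett's; ALKP was also tested by linear regression (p < 0.05).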

spleen = experiment: Spleen phenotyping by flow cytometry after 28-day dermal exposure; format: in vivo, B6C3F1 mice; conditions: 0.5%, 28 days
How it was run: as §1

skin [7] = conditions: concentrations up to 2%; ref Shane et al., 2020; cited from earlier work
ear pinna [8] = experiment: Skin; format: in vivo, B6C3F1 mice; conditions: 0.5%, dermal, 28 days; remark: listed apart in the source
How it was run: as §3

kidney, spleen = experiment: Kidney and spleen histopathology after 28-day dermal exposure; format: in vivo, B6C3F1 mice; conditions: 0.5%, 28 days
How it was run: as §2

[9] = tested on: auricular draining lymph nodes (dLNs); experiment: Draining lymph node phenotyping by flow cytometry after 28-day dermal exposure; format: in vivo, B6C3F1 mice; conditions: 0.5%, 28 days
How it was run: as §1

B6C3F1 mice [10] = experiment: Organ weights and body weight after 28-day dermal exposure; format: in vivo; conditions: 0.5%, 28 days
B6C3F1 mice [11] = conditions: dermal exposure; Supplemental Table 8; ref Weatherly et al., 2021; cited from earlier work

For `O=C(O)C(F)(F)C(F)(F)C(F)(F)C(F)(F)C(F)(F)C(F)(F)C(F)(F)F` [PFOA, perfluorooctanoic acid, reference compound], the “PFAS serum concentration vs vehicle” value [1] was “significant increase”, the “skin CD11b + F4/80+ DCs, frequency and cell number” value (ear pinna [2]) was “significantly decreased” and the “skin CD11b− F4/80 DCs, frequency and cell number” value (ear pinna [2]) was “significantly decreased”. The “skin CD11b− F/480+ DCs, frequency and cell number” value (ear pinna [2]) was “significantly decreased”, the “skin CD45^+ cells, frequency and cell number” value (ear pinna [2]) was “significantly decreased” and the “skin eosinophils, frequency and cell number” value (ear pinna [2]) was “significantly decreased”. For the same compound, the “skin total DCs, frequency and cell number” value (ear pinna [2]) was “significantly decreased”, the half-life in humans [3] was 2.1–10.1 years and the concentration at 24 h [4] was 260 µg/mL. For the same compound, the “irritation at the site of application” value (skin [5]) was “no irritation”, the “liver hepatocellular hypertrophy (diffuse), marked (incidence)” value (liver) was 5/5 and the “liver Cd36 gene expression, increase” value (liver (caudate)) was 12.2 fold. The “liver Ehhadh gene expression, increase” value (liver (caudate)) was 57.7 fold, the “liver Lpl gene expression, increase” value (liver (caudate)) was 13.1 fold and the “liver Pparδ gene expression” value (liver (caudate)) was “decrease”. For the same compound, the “liver Serpine1 gene expression, increase” value (liver (caudate)) was 10.5 fold, the “serum ALKP, increase” value (B6C3F1 mice [6]; 0.5%) was 112% and the “serum BUN” value (B6C3F1 mice [6]; 0.5%) was “No change”. For the same compound, the serum cholesterol (B6C3F1 mice [6]; 0.5%) was “No change”, the “serum glucose, decrease” value (B6C3F1 mice [6]; 0.5%) was 44% and the “serum alanine aminotransferase (ALT)” value (B6C3F1 mice [6]; any concentration, data not shown) was “No change”. For the same compound, the “spleen MFI of MHCII on B-cells” value (spleen) was “decrease”, the “spleen MFI of MHCII on DCs” value (spleen) was “decrease” and the “spleen frequency of CD4^+ T-cells” value (spleen) was “increase”. The “spleen frequency of CD8^+ T-cells” value (spleen) was “increase”, the “spleen frequency of CD11b + Ly6C + cells” value (spleen) was “decrease” and the “spleen frequency of CD11b + Ly6C− cells” value (spleen) was “decrease”. For the same compound, the “spleen frequency of CD11b + cells” value (spleen) was “decrease”, the “spleen frequency of NK cells” value (spleen) was “decrease” and the “spleen frequency of neutrophils” value (spleen) was “increase”. For the same compound, the “spleen number of B-cells” value (spleen) was “significant decrease”, the “spleen number of CD4^+ T-cells” value (spleen) was “significant decrease” and the “spleen number of CD11b + Ly6C + cells” value (spleen) was “significant decrease”. The “spleen number of CD11b + Ly6C− cells” value (spleen) was “significant decrease”, the “spleen number of CD11b + cells” value (spleen) was “significant decrease” and the “spleen number of NK cells” value (spleen) was “significant decrease”. The “spleen number of eosinophils” value (spleen) was “significant decrease”, the “spleen number of total DCs” value (spleen) was “significant decrease” and the “spleen total cell number” value (spleen) was “significant decrease”. The “signs of skin irritation” value (skin [7]) was “did not show any signs of irritation”, the “skin Flg gene expression” value (ear pinna [8]) was “increased” and the “skin Pparγ gene expression” value (ear pinna [8]) was “significant decrease”. The “skin Pparδ gene expression” value (ear pinna [8]) was “slight significant increase”, the “skin Serpine1 gene expression” value (ear pinna [8]) was “significant increase” and the “spleen decreased lymphocyte cellularity, mild (incidence)” value (kidney, spleen) was 2/5. The “dLN B-cells” value [9] was “no B-cell changes”, the “dLN CD4^+ T-cells, cell number and frequency” value [9] was “decreased” and the “dLN MHCII MFI on B-cells” value [9] was “decrease”. For the same compound, the “dLN eosinophil cell number” value [9] was “decrease”, the “total dLN cellularity” value [9] was “neither PFOA (Supplemental Table 3) nor PFBA (Supplemental Table 9) induced changes” and the body weight (B6C3F1 mice [10]) was “significant decrease”. For the same compound, the “kidney weight (% body weight), increase” value (B6C3F1 mice [10]) was 8%, the “liver weight (% body weight), increase” value (B6C3F1 mice [10]) was 120% and the “spleen weight (% body weight), decrease” value (B6C3F1 mice [10]) was 41%. For the same compound, the “thymus weight (% body weight), decrease” value (B6C3F1 mice [10]) was 71%.

For `O=C(O)C(F)(F)C(F)(F)C(F)(F)F` [PFBA, heptafluorobutyric acid], the serum cholesterol (B6C3F1 mice [11]) is listed as “elevated cholesterol” and the serum glucose levels (B6C3F1 mice [11]) is listed as “increase in glucose levels”.
